Test results from ChEMBL document CHEMBL1141037, “Synthesis and in vitro pharmacological studies of C(4) modified salvinorin A analogues” (Bioorg Med Chem Lett, 2005).

Tests used:
[1] = target: T1, Kappa-type opioid receptor (Homo sapiens, UniProt P41145); test: Percent maximal response in enhanced [35S]GTP-gamma-S, binding to human Opioid receptor kappa expressed in CHO cells relative to U50,488H; assay type: functional, cell-based
Summary of the method: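 Agonist stimulation of [35S]GTPγS binding to membranes of CHO-hKOR cells; efficacy is maximal response expressed as % of that of U50,488H; means of at least three independent experiments run in duplicate.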

[2] = target: T1, Kappa-type opioid receptor; test: Concentration required to enhance [35S]GTP-gamma-S, binding to human Opioid receptor kappa expressed in CHO cells; assay type: functional, cell-based
Summary of the method: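 [35S]GTPγS binding to membranes of CHO cells stably expressing human KOR; EC50 for agonist-stimulated enhancement of binding; means of at least three independent experiments run in duplicate.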

[3] = target: T1, Kappa-type opioid receptor; test: Binding affinity for […] [3H]diprenorphine against human Opioid receptor kappa expressed in chinese hamster ovary cells (CHO cells); assay type: cell-based
Summary of the method: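 Competitive displacement of [3H]diprenorphine binding to membranes from CHO cells stably transfected with human KOR; compounds were first screened at a single concentration.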

T1 sequence (P41145 whole entry): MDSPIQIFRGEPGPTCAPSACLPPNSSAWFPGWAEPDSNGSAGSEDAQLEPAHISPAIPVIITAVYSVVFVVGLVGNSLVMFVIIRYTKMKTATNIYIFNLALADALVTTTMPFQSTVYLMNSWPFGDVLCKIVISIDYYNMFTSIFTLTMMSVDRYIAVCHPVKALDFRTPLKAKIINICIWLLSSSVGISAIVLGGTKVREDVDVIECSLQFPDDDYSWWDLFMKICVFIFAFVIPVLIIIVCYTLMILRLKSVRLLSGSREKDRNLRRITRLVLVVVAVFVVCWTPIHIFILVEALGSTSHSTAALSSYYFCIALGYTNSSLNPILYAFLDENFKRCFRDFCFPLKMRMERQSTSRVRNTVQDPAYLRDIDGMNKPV

SMILES | Efficacy [1] [%] | EC50 [2] [nM] | Ki [3] [nM]
CC(=O)O[C@H]1C[C@@H](C(=O)NCC(=O)OCc2ccccc2)[C@]2(C)CC[C@H]3C(=O)O[C@H](c4ccoc4)C[C@]3(C)[C@H]2C1=O | 105 | 227 | 470
C=CCOC(=O)[C@@H]1C[C@H](OC(C)=O)C(=O)[C@H]2[C@@]1(C)CC[C@H]1C(=O)O[C@H](c3ccoc3)C[C@]21C |  |  | > 1000
CC(=O)O[C@H]1C[C@@H](C(=O)NCCO)[C@]2(C)CC[C@H]3C(=O)O[C@H](c4ccoc4)C[C@]3(C)[C@H]2C1=O |  |  | > 1000
CCOC(=O)[C@@H]1C[C@H](OC(C)=O)C(=O)[C@@H]2[C@@]3(C)C[C@@H](c4ccoc4)OC(=O)[C@H]3CC[C@]21C |  |  | > 1000
CC(=O)O[C@H]1C[C@@H](C(=O)O)[C@]2(C)CC[C@H]3C(=O)O[C@H](c4ccoc4)C[C@]3(C)[C@H]2C1=O |  |  | > 1000
CC(=O)O[C@H]1C[C@@H](C(=O)NC2CC2)[C@]2(C)CC[C@H]3C(=O)O[C@H](c4ccoc4)C[C@]3(C)[C@H]2C1=O |  |  | > 1000
CC(=O)O[C@H]1C[C@@H](C(=O)NC(Cc2c[nH]cn2)C(=O)OCc2ccccc2)[C@]2(C)CC[C@H]3C(=O)O[C@H](c4ccoc4)C[C@]3(C)[C@H]2C1=O (some centres undefined) |  |  | > 1000
CC(=O)O[C@H]1C[C@@H](C(=O)NN2CCOCC2)[C@]2(C)CC[C@H]3C(=O)O[C@H](c4ccoc4)C[C@]3(C)[C@H]2C1=O |  |  | > 1000
CC(=O)O[C@H]1C[C@@H](C(=O)NC2CC2)[C@]2(C)CC[C@@H]3C(=O)O[C@H](c4ccoc4)C[C@]3(C)[C@H]2C1=O | 95 | 840 | 475
CCCCOC(=O)[C@@H]1C[C@H](OC(C)=O)C(=O)[C@H]2[C@@]1(C)CC[C@H]1C(=O)O[C@H](c3ccoc3)C[C@]21C |  |  | > 1000
CC(=O)O[C@H]1C[C@@H](C(=O)N2CCCC2C(=O)OCc2ccccc2)[C@]2(C)CC[C@H]3C(=O)O[C@H](c4ccoc4)C[C@]3(C)[C@H]2C1=O (some centres undefined) | 100 | 348 | 210
CCOC(=O)[C@@H]1C[C@H](OC(C)=O)C(=O)[C@H]2[C@@]1(C)CC[C@H]1C(=O)O[C@H](c3ccoc3)C[C@]21C | 110 | 94.4 | 28.5
CCCCCCCCOC(=O)[C@@H]1C[C@H](OC(C)=O)C(=O)[C@H]2[C@@]1(C)CC[C@H]1C(=O)O[C@H](c3ccoc3)C[C@]21C |  |  | > 1000
CC(=O)O[C@H]1C[C@@H](C(=O)NCCC#N)[C@]2(C)CC[C@H]3C(=O)O[C@H](c4ccoc4)C[C@]3(C)[C@H]2C1=O |  |  | > 1000
CC(=O)O[C@H]1C[C@@H](C(=O)N2CCCC2C(=O)OCc2ccccc2)[C@]2(C)CC[C@@H]3C(=O)O[C@H](c4ccoc4)C[C@]3(C)[C@H]2C1=O (some centres undefined) |  |  | > 1000
CC(=O)O[C@H]1C[C@@H](C(=O)O)[C@]2(C)CC[C@@H]3C(=O)O[C@H](c4ccoc4)C[C@]3(C)[C@H]2C1=O | 94 | 74.1 | 48.6

SMILES | Efficacy [1] [%] | EC50 [2] [nM] | Ki [3] [nM]
CC(=O)O[C@H]1C[C@@H](C(=O)NN2CCC(C)CC2)[C@]2(C)CC[C@H]3C(=O)O[C@H](c4ccoc4)C[C@]3(C)[C@H]2C1=O |  |  | > 1000
C#CCCCOC(=O)[C@@H]1C[C@H](OC(C)=O)C(=O)[C@H]2[C@@]1(C)CC[C@H]1C(=O)O[C@H](c3ccoc3)C[C@]21C | 104 | 224 | 201
C#CCCOC(=O)[C@@H]1C[C@H](OC(C)=O)C(=O)[C@H]2[C@@]1(C)CC[C@H]1C(=O)O[C@H](c3ccoc3)C[C@]21C |  |  | > 1000
CC(=O)O[C@H]1C[C@@H](C(=O)NC(C)C(=O)OCc2ccccc2)[C@]2(C)CC[C@H]3C(=O)O[C@H](c4ccoc4)C[C@]3(C)[C@H]2C1=O (some centres undefined) | 95 | 46.7 | 26.9
CC(=O)O[C@H]1C[C@@H](C(=O)NCc2ccccc2)[C@]2(C)CC[C@H]3C(=O)O[C@H](c4ccoc4)C[C@]3(C)[C@H]2C1=O |  |  | > 1000
CCCOC(=O)[C@@H]1C[C@H](OC(C)=O)C(=O)[C@H]2[C@@]1(C)CC[C@H]1C(=O)O[C@H](c3ccoc3)C[C@]21C |  |  | > 1000
COCOC(=O)[C@@H]1C[C@H](OC(C)=O)C(=O)[C@@H]2[C@@]3(C)C[C@@H](c4ccoc4)OC(=O)[C@H]3CC[C@]21C | 102 | 191 | 110
CC(=O)O[C@H]1C[C@@H](C(=O)NC(CO)C(=O)OCc2ccccc2)[C@]2(C)CC[C@H]3C(=O)O[C@H](c4ccoc4)C[C@]3(C)[C@H]2C1=O (some centres undefined) |  |  | > 1000
CCCCCOC(=O)[C@@H]1C[C@H](OC(C)=O)C(=O)[C@H]2[C@@]1(C)CC[C@H]1C(=O)O[C@H](c3ccoc3)C[C@]21C |  |  | > 1000
CC(=O)O[C@H]1C[C@@H](C(=O)NCCc2ccccc2)[C@]2(C)CC[C@H]3C(=O)O[C@H](c4ccoc4)C[C@]3(C)[C@H]2C1=O |  |  | > 1000
CC(=O)O[C@H]1C[C@@H](C(=O)NC(C)C(=O)OCc2ccccc2)[C@]2(C)CC[C@@H]3C(=O)O[C@H](c4ccoc4)C[C@]3(C)[C@H]2C1=O (some centres undefined) |  |  | > 1000
CC(=O)O[C@H]1C[C@@H](C(=O)OCc2ccccc2)[C@]2(C)CC[C@H]3C(=O)O[C@H](c4ccoc4)C[C@]3(C)[C@H]2C1=O |  |  | > 1000
CC(=O)O[C@H]1C[C@@H](C(=O)NCC(=O)OCc2ccccc2)[C@]2(C)CC[C@@H]3C(=O)O[C@H](c4ccoc4)C[C@]3(C)[C@H]2C1=O |  |  | > 1000
COCOC(=O)[C@@H]1C[C@H](OC(C)=O)C(=O)[C@H]2[C@@]1(C)CC[C@H]1C(=O)O[C@H](c3ccoc3)C[C@]21C | 105 | 58.2 | 99.6
C#CCCCOC(=O)[C@@H]1C[C@H](OC(C)=O)C(=O)[C@@H]2[C@@]3(C)C[C@@H](c4ccoc4)OC(=O)[C@H]3CC[C@]21C |  |  | > 1000
